Results from different studies.
Lines come from different studies, so protocols differ.
Target: Glycogen synthase kinase-3 beta (GSK3B, Homo sapiens, UniProt P49841)

CC(C)S(=O)(=O)c1ccc2nccc(Nc3ccc4sc(C5CCCC5)nc4c3)c2c1
activity vs control (enzyme activity; inhibitor; 1 µM): 113%

COc1ccc2oc(-c3ccc4nc(N)oc4c3)c/c(=N\c3ccccc3NC(=O)CCN)c2c1
remaining binding (binding; 1 µM): 106%

CN1CCN(C(=O)c2ccc(NC(=O)Nc3ccc(N(C)c4ccnc(Nc5ccc(CS(C)(=O)=O)cc5)n4)cc3)cc2)CC1
remaining binding (binding; 1 µM): 95%

C=CC(=O)N1CCC([C@@H]2CCNc3c(C(N)=O)c(-c4ccc(Oc5ccccc5)cc4)nn32)CC1
inhibition (enzyme activity; inhibitor; 1 µM): 16%

C[C@H]1CC[C@H](n2c3cnccc3c3cnc(Nc4ccc5c(n4)CCN(C(=O)CO)C5)nc32)CC1
remaining signal (cell-free assay; 1 µM): 72%

CC#CC(=O)N1CCC[C@H]1c1nc(-c2ccc(C(=O)Nc3ccccn3)cc2)c2c(N)nccn12
inhibition (enzyme activity; inhibitor; 1 µM): 0%

C1=C/COCc2cc(ccc2OCCN2CCCC2)Nc2nccc(n2)-c2cccc(c2)COC/1
remaining binding (binding; 0.1 µM): 82%

CCCCC(=O)Nc1ccc(-c2ccc3ncn(CCC)c(=O)c3c2)cn1
remaining binding (binding; competition with immobilised ligand; 0.5 µM): 100%

N#Cc1ccc(NC(=O)Nc2ccccc2)cc1
remaining binding (cell-free assay; competition with immobilised ligand; 25 µM): 100%

CC(=O)ON=C1C=CC(=C(C#N)c2ccccc2)C=C1
activity vs control (enzyme activity; inhibitor; ADP detection; 2 µM): 88%

Cc1cc(O)c(-c2ccc([C@@H](C)CN(C)C)cc2)c2c1[nH]c(=O)c1sccc12
inhibition (enzyme activity; inhibitor; 0.1 µM; lysate): -0.958%
